Results published in ChEMBL document CHEMBL3108734, “Identification of a new scaffold for hsp90 C-terminal inhibition” (ACS Med Chem Lett, 2014).
The source made the active and inactive calls. No cut-off for these calls is given here.

Columns and labels:
[1] = Antiproliferative activity against human SKBR3 cells after 72 hrs by MTS assay; format: functional, cell-based; details: SK-BR-3, 72 h
Procedure, shortened: (§1)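 IC50 values for growth inhibition were derived from assays run in triplicate. Values are mean ± standard deviation of at least two separate experiments.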

MCF7 = assay: Antiproliferative activity against human MCF7 cells after 72 hrs by MTS assay; format: functional, cell-based; details: MCF7, 72 h; procedure, shortened: as §1
[2] = biological target: Heat shock protein HSP 90-beta (Homo sapiens) (UniProt P08238); assay: Inhibition of HSP90 in human MCF7 cells assessed as degradation of p-Akt at 1 to 10 uM after 24 hrs by Western blotting analysis; format: cell-based
Heat shock protein HSP 90-beta (Homo sapiens), sequence (P08238 whole entry): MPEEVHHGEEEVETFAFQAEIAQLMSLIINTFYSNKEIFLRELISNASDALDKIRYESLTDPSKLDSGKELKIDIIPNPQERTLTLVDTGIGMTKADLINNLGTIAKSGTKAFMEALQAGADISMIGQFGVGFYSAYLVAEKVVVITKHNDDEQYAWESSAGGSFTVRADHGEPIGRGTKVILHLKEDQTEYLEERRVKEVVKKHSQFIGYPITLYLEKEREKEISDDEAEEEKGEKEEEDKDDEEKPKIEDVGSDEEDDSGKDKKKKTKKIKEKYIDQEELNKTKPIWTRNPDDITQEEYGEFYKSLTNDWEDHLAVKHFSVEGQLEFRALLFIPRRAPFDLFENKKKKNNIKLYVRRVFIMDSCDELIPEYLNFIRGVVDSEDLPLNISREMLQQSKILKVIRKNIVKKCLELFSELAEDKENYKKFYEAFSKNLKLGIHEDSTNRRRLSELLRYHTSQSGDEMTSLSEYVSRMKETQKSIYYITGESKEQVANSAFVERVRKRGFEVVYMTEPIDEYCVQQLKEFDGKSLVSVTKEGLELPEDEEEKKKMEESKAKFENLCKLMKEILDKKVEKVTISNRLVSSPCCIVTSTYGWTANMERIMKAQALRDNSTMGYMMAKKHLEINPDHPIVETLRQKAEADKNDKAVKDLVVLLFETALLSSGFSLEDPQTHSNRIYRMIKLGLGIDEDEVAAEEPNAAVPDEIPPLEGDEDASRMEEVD
Procedure, shortened: (§2)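 MCF-7 breast cancer cells were treated with compound at the concentrations shown, then lysed. Lysates were analysed by Western blot for the Hsp90-dependent clients Her2, Raf-1 and p-Akt, with actin as the Hsp90-independent control. Geldanamycin (0.5 μM) served as positive control and DMSO as negative control.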

[3] = biological target: Heat shock protein HSP 90-beta (Homo sapiens) (UniProt P08238); assay: Inhibition of HSP90 in human MCF7 cells assessed as degradation of Raf-1 at 1 to 10 uM after 24 hrs by Western blotting analysis; format: cell-based; procedure, shortened: as §2
[4] = biological target: Heat shock protein HSP 90-beta (Homo sapiens) (UniProt P08238); assay: Inhibition of HSP90 in human MCF7 cells assessed as degradation of Her-2 at 1 to 10 uM after 24 hrs by Western blotting analysis; format: cell-based; procedure, shortened: as §2
[5] = biological target: Heat shock protein HSP 90-beta (Homo sapiens) (UniProt P08238); assay: Inhibition of HSP90 in human MCF7 cells assessed as degradation of Her-2 after 24 hrs by Western blotting analysis; format: cell-based; procedure, shortened: as §2
[6] = biological target: Heat shock protein HSP 90-beta (Homo sapiens) (UniProt P08238); assay: Inhibition of HSP90 in human MCF7 cells assessed as degradation of Raf-1 after 24 hrs by Western blotting analysis; format: cell-based; procedure, shortened: as §2
[7] = biological target: Heat shock protein HSP 90-beta (Homo sapiens) (UniProt P08238); assay: Inhibition of HSP90 in human MCF7 cells assessed as degradation of p-Akt after 24 hrs by Western blotting analysis; format: cell-based; procedure, shortened: as §2

Structure (SMILES) | IC50 (MCF7) [µM] | IC50 [1] [µM] | other results
CO[C@@H]1[C@@H](OC(N)=O)[C@@H](O)[C@H](Oc2ccc3c(O)c(NC(=O)c4ccc(O)c(CC=C(C)C)c4)c(=O)oc3c2C)OC1(C)C [NOVOBIOCIN] | – | 700 | –
CN1CCC(Oc2ccc(-c3cccc(NC(=O)c4ccc(Cl)cc4Cl)c3)cc2)CC1 | 3.93 | 5.91 | –
COc1cccc(C(=O)Nc2cccc(-c3ccc(OC4CCN(C)CC4)cc3)c2)c1 | 4.5 | 8.36 | –
CC(C)=CCc1cc(C(=O)Nc2cccc(-c3ccc(OC4CCN(C)CC4)cc3)c2)ccc1O | 2.21 | 2.94 | inhibition [2]: Active; inhibition [3]: Active; inhibition [4]: Active
Cc1ccc(C(=O)Nc2cccc(-c3ccc(OC4CCN(C)CC4)cc3)c2)cc1 | 3.92 | 5.27 | –
CN1CCC(Oc2ccc(-c3cccc(NC(=O)c4cccc(Cl)c4)c3)cc2)CC1 | 2.11 | 4.29 | –
CN1CCC(Oc2ccc(-c3cccc(NC(=O)c4ccc5ccccc5c4)c3)cc2)CC1 | 1.66 | 2.09 | –
Cc1cccc(C(=O)Nc2cccc(-c3ccc(OC4CCN(C)CC4)cc3)c2)c1 | 7.73 | 11.4 | –
CN1CCC(Oc2ccc(-c3cccc(NC(=O)c4ccc(C(C)(C)C)cc4)c3)cc2)CC1 | 3.45 | 1.51 | –

More lines, in order of falling IC50 (MCF7), values ahead:

IC50 (MCF7) [µM] | Structure (SMILES) | IC50 [1] [µM] | other results
12 | CN1CCC(Oc2ccc(-c3cccc(NC(=O)c4ccccc4)c3)cc2)CC1 | 18.9 | –
5.52 | COc1ccc(C(=O)Nc2cccc(-c3ccc(OC4CCN(C)CC4)cc3)c2)cc1 | 10.1 | –
5.17 | CN1CCC(Oc2ccc(-c3cccc(NC(=O)c4ccccc4Cl)c3)cc2)CC1 | 7.87 | –
3.72 | CN1CCC(Oc2ccc(-c3cccc(NC(=O)c4cc(Cl)cc(Cl)c4)c3)cc2)CC1 | 4.23 | –
2.71 | COc1cccc(-c2cc(C(=O)Nc3cccc(-c4ccc(OC5CCN(C)CC5)cc4)c3)ccc2OC)c1 | 3.47 | –
2.23 | CN1CCC(Oc2ccc(-c3cccc(NC(=O)c4ccc(Cl)cc4)c3)cc2)CC1 | 3.63 | –
2.17 | CN1CCC(Oc2ccc(-c3cccc(NC(=O)c4ccc(Cl)c(Cl)c4)c3)cc2)CC1 | 2.24 | –
1.45 | CC(=O)Oc1ccc(C(=O)Nc2cccc(-c3ccc(OC4CCN(C)CC4)cc3)c2)cc1CC=C(C)C | 3.65 | –
1.1 | CN1CCC(Oc2ccc(-c3cccc(NC(=O)c4cccc5ccccc45)c3)cc2)CC1 | 1.64 | –
0.88 | CN1CCC(Oc2ccc(-c3cccc(NC(=O)c4ccc(Br)cc4)c3)cc2)CC1 | 1.94 | inhibition [5]: Dose-dependent effect; inhibition [6]: Dose-dependent effect; inhibition [7]: Dose-dependent effect
